Measured values reported in ChEMBL document CHEMBL4138242, “Synthesis and antibacterial evaluation of novel cationic chalcone derivatives possessing broad spectrum antibacterial activity” (Eur J Med Chem, 2018).
Each block holds one molecule with its values, some of them ahead of it.

Experiments:
Staphylococcus aureus [1] = assay: Antibacterial activity against Staphylococcus aureus ATCC 29213 after 16 to 20 hrs by broth microdilution method; type: functional
In short: (§1)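 Broth microdilution per CLSI. Bacteria grown 4-6 h (about 10⁸ CFU/mL), then diluted to about 10⁶ CFU/mL. Medium: Mueller-Hinton broth, except Luria-Bertani broth for E. coli. Compounds in sterile water, twofold series 256-0.5 µg/mL, mixed 1:1 with inoculum, 37 °C for 16-20 h. MIC is the lowest concentration without visible growth. Duplicate wells; experiment repeated at least twice.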

Enterococcus faecalis = assay: Antibacterial activity against Enterococcus faecalis ATCC 29212 after 16 to 20 hrs by broth microdilution method; type: functional; in short: as §1
Escherichia coli [2] = assay: Antibacterial activity against Escherichia coli ATCC 25922 after 16 to 20 hrs by broth microdilution method; type: functional; in short: as §1
Salmonella enterica = assay: Antibacterial activity against Salmonella enterica ATCC 13076 after 16 to 20 hrs by broth microdilution method; type: functional; in short: as §1
[3] = Hemolytic activity in sheep RBC after 1 hr; type: ADME, cell-based, Ovis aries, Erythrocyte; conditions: sheep red blood cells (erythrocytes)
In short: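 Sheep red blood cells (150 µL suspension) mixed with 50 µL of compound dilutions (5120-10 µg/mL), 1 h at 37 °C, then centrifuged. Supernatant read at 540 nm. Percent hemolysis calculated relative to RBC-only control (0%) and 0.1% Triton X-100 (100%).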

Staphylococcus aureus [4] = assay: Antibacterial activity against methicillin-resistant Staphylococcus aureus clinical isolate 1105183 cono7 after 16 to 20 hrs by broth microdilution method; type: functional
In short: (§2)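 CLSI broth microdilution in Mueller-Hinton broth. A 4-6 h culture was diluted to about 10⁶ CFU/mL and mixed 1:1 with compound dilutions prepared at 256 to 0.5 µg/mL from aqueous stocks. Plates were incubated at 37 °C for 16-20 h and read visually for MIC. Each concentration was run in duplicate, and the experiment was repeated at least twice. Vancomycin and meropenem were comparators.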

Staphylococcus aureus [5] = assay: Antibacterial activity against methicillin-resistant Staphylococcus aureus clinical isolate 20130911034sau after 16 to 20 hrs by broth microdilution method; type: functional; in short: as §2
Staphylococcus aureus [6] = assay: Antibacterial activity against methicillin-resistant Staphylococcus aureus clinical isolate 0831010 after 16 to 20 hrs by broth microdilution method; type: functional; in short: as §2
Staphylococcus aureus [7] = assay: Antibacterial activity against methicillin-resistant Staphylococcus aureus clinical isolate 1104060 after 16 to 20 hrs by broth microdilution method; type: functional; in short: as §2
Staphylococcus aureus [8] = assay: Antibacterial activity against methicillin-resistant Staphylococcus aureus clinical isolate 20131012632sau after 16 to 20 hrs by broth microdilution method; type: functional; in short: as §2
Staphylococcus aureus [9] = assay: Antibacterial activity against methicillin-resistant Staphylococcus aureus clinical isolate 1207007 after 16 to 20 hrs by broth microdilution method; type: functional; in short: as §2
Staphylococcus aureus [10] = assay: Antibacterial activity against methicillin-resistant Staphylococcus aureus clinical isolate 1-may after 16 to 20 hrs by broth microdilution method; type: functional; in short: as §2
Staphylococcus aureus [11] = assay: Antibacterial activity against methicillin-resistant Staphylococcus aureus clinical isolate 0906202 after 16 to 20 hrs by broth microdilution method; type: functional; in short: as §2
Staphylococcus aureus [12] = assay: Antibacterial activity against methicillin-resistant Staphylococcus aureus clinical isolate 1208143 after 16 to 20 hrs by broth microdilution method; type: functional; in short: as §2
Klebsiella pneumoniae [13] = assay: Antibacterial activity against drug-resistant carbapenemase producing Klebsiella pneumoniae clinical isolate KP-14-8 after 16 to 20 hrs by broth microdilution method; type: functional; in short: as §2
Klebsiella pneumoniae [14] = assay: Antibacterial activity against drug-resistant carbapenemase producing Klebsiella pneumoniae clinical isolate KP-13-45 after 16 to 20 hrs by broth microdilution method; type: functional; in short: as §2
Klebsiella pneumoniae [15] = assay: Antibacterial activity against drug-resistant carbapenemase producing Klebsiella pneumoniae clinical isolate KP-14-3 after 16 to 20 hrs by broth microdilution method; type: functional; in short: as §2
Klebsiella pneumoniae [16] = assay: Antibacterial activity against drug-resistant carbapenemase producing Klebsiella pneumoniae clinical isolate KP-14-1 after 16 to 20 hrs by broth microdilution method; type: functional; in short: as §2
Klebsiella pneumoniae [17] = assay: Antibacterial activity against drug-resistant carbapenemase producing Klebsiella pneumoniae clinical isolate KP-14-4 after 16 to 20 hrs by broth microdilution method; type: functional; in short: as §2
Klebsiella pneumoniae [18] = assay: Antibacterial activity against drug-resistant carbapenemase producing Klebsiella pneumoniae clinical isolate KP-13-54 after 16 to 20 hrs by broth microdilution method; type: functional; in short: as §2
Klebsiella pneumoniae [19] = assay: Antibacterial activity against drug-resistant carbapenemase producing Klebsiella pneumoniae clinical isolate KP-14-2 after 16 to 20 hrs by broth microdilution method; type: functional; in short: as §2
Klebsiella pneumoniae [20] = assay: Antibacterial activity against drug-resistant carbapenemase producing Klebsiella pneumoniae clinical isolate EC-13-23 after 16 to 20 hrs by broth microdilution method; type: functional; in short: as §2
Klebsiella pneumoniae [21] = assay: Antibacterial activity against drug-resistant carbapenemase producing Klebsiella pneumoniae clinical isolate KP-14-5 after 16 to 20 hrs by broth microdilution method; type: functional; in short: as §2
Klebsiella pneumoniae [22] = assay: Antibacterial activity against drug-resistant carbapenemase producing Klebsiella pneumoniae clinical isolate KP-13-55 after 16 to 20 hrs by broth microdilution method; type: functional; in short: as §2
Klebsiella pneumoniae [23] = assay: Antibacterial activity against drug-resistant carbapenemase producing Klebsiella pneumoniae clinical isolate KP-14-45 after 16 to 20 hrs by broth microdilution method; type: functional; in short: as §2
Klebsiella pneumoniae [24] = assay: Antibacterial activity against drug-resistant carbapenemase producing Klebsiella pneumoniae clinical isolate KP-14-18 after 16 to 20 hrs by broth microdilution method; type: functional; in short: as §2
Escherichia coli [25] = assay: Antibacterial activity against drug-resistant NDM1 producing Escherichia coli clinical isolate EC-13-49 after 16 to 20 hrs by broth microdilution method; type: functional; in short: as §2
Escherichia coli [26] = assay: Antibacterial activity against drug-resistant NDM1 producing Escherichia coli clinical isolate Ecl-14-58 after 16 to 20 hrs by broth microdilution method; type: functional; in short: as §2
Escherichia coli [27] = assay: Antibacterial activity against drug-resistant NDM1 producing Escherichia coli clinical isolate KP-13-58 after 16 to 20 hrs by broth microdilution method; type: functional; in short: as §2
Escherichia coli [28] = assay: Antibacterial activity against drug-resistant NDM1 producing Escherichia coli clinical isolate Ecl-13-62 after 16 to 20 hrs by broth microdilution method; type: functional; in short: as §2
Escherichia coli [29] = assay: Antibacterial activity against drug-resistant NDM1 producing Escherichia coli clinical isolate EC-14-54 after 16 to 20 hrs by broth microdilution method; type: functional; in short: as §2
Escherichia coli [30] = assay: Antibacterial activity against drug-resistant NDM1 producing Escherichia coli clinical isolate Ecl-14-59 after 16 to 20 hrs by broth microdilution method; type: functional; in short: as §2
Escherichia coli [31] = assay: Antibacterial activity against drug-resistant NDM1 producing Escherichia coli clinical isolate EA-14-61 after 16 to 20 hrs by broth microdilution method; type: functional; in short: as §2
Escherichia coli [32] = assay: Antibacterial activity against drug-resistant NDM1 producing Escherichia coli clinical isolate Ecl-14-56 after 16 to 20 hrs by broth microdilution method; type: functional; in short: as §2
Escherichia coli [33] = assay: Antibacterial activity against drug-resistant NDM1 producing Escherichia coli clinical isolate 1460 after 16 to 20 hrs by broth microdilution method; type: functional; in short: as §2
Escherichia coli [34] = assay: Antibacterial activity against drug-resistant NDM1 producing Escherichia coli clinical isolate SM-15-84 after 16 to 20 hrs by broth microdilution method; type: functional; in short: as §2
Escherichia coli [35] = assay: Antibacterial activity against drug-resistant NDM1 producing Escherichia coli clinical isolate CF-15-61 after 16 to 20 hrs by broth microdilution method; type: functional; in short: as §2
Escherichia coli [36] = assay: Antibacterial activity against drug-resistant NDM1 producing Escherichia coli clinical isolate CF-13-61 after 16 to 20 hrs by broth microdilution method; type: functional; in short: as §2

MIC (Staphylococcus aureus [1]): 4 µg/mL | MIC (Enterococcus faecalis): 8 µg/mL | MIC (Escherichia coli [2]): 16 µg/mL | MIC (Salmonella enterica): 32 µg/mL
SMILES: CCCCCCCCCCCC[N+](C)(C)CC(=O)Nc1ccc(C(=O)/C=C/c2ccccc2F)cc1.[Cl-]
HC50 at 1 h [3]: 293 µg/mL

MIC (Staphylococcus aureus [1]): 4 µg/mL | MIC (Enterococcus faecalis): 8 µg/mL | MIC (Escherichia coli [2]): 16 µg/mL | MIC (Salmonella enterica): 32 µg/mL
SMILES: CCCCCCCC[N+](C)(C)CC(=O)Nc1ccc(C(=O)/C=C/c2ccccn2)cc1.[Cl-]
HC50 at 1 h [3]: 187 µg/mL

MIC (Escherichia coli [2]): < 0.125 µg/mL
SMILES: C[C@@H](O)[C@H]1C(=O)N2C(C(=O)O)=C(S[C@@H]3CN[C@H](C(=O)N(C)C)C3)[C@H](C)[C@H]12 [MEROPENEM]

Continued, molecule first:

SMILES: CCCC[N+](C)(C)CC(=O)Nc1ccc(C(=O)/C=C/c2cccs2)cc1.[Cl-]
MIC (Staphylococcus aureus [1]): 32 µg/mL | MIC (Enterococcus faecalis): 32 µg/mL | MIC (Escherichia coli [2]): 64 µg/mL | MIC (Salmonella enterica): 128 µg/mL | HC50 at 1 h [3]: 360 µg/mL

SMILES: CCCCCCCC[N+](C)(C)CC(=O)Nc1ccc(C(=O)/C=C/c2cccs2)cc1.[Cl-]
MIC (Staphylococcus aureus [1]): 0.5 µg/mL | MIC (Enterococcus faecalis): 1 µg/mL | MIC (Escherichia coli [2]): 4 µg/mL | MIC (Salmonella enterica): 8 µg/mL | HC50 at 1 h [3]: 133 µg/mL | MIC (Staphylococcus aureus [4]): 1 µg/mL | MIC (Staphylococcus aureus [5]): 1 µg/mL | MIC (Staphylococcus aureus [6]): 0.5 µg/mL | MIC (Staphylococcus aureus [7]): 16 µg/mL | MIC (Staphylococcus aureus [8]): 4 µg/mL | MIC (Staphylococcus aureus [9]): 1 µg/mL | MIC (Staphylococcus aureus [10]): 2 µg/mL | MIC (Staphylococcus aureus [11]): 1 µg/mL | MIC (Staphylococcus aureus [12]): 2 µg/mL | MIC (Klebsiella pneumoniae [13]): 8 µg/mL | MIC (Klebsiella pneumoniae [14]): 8 µg/mL | MIC (Klebsiella pneumoniae [15]): 8 µg/mL | MIC (Klebsiella pneumoniae [16]): 8 µg/mL | MIC (Klebsiella pneumoniae [17]): 8 µg/mL | MIC (Klebsiella pneumoniae [18]): 8 µg/mL | MIC (Klebsiella pneumoniae [19]): 2 µg/mL | MIC (Klebsiella pneumoniae [20]): 8 µg/mL | MIC (Klebsiella pneumoniae [21]): 8 µg/mL | MIC (Klebsiella pneumoniae [22]): 16 µg/mL | MIC (Klebsiella pneumoniae [23]): 16 µg/mL | MIC (Klebsiella pneumoniae [24]): 16 µg/mL | MIC (Escherichia coli [25]): 4 µg/mL | MIC (Escherichia coli [26]): 8 µg/mL | MIC (Escherichia coli [27]): 2 µg/mL | MIC (Escherichia coli [28]): 8 µg/mL | MIC (Escherichia coli [29]): 4 µg/mL | MIC (Escherichia coli [30]): 8 µg/mL | MIC (Escherichia coli [31]): 8 µg/mL | MIC (Escherichia coli [32]): 8 µg/mL | MIC (Escherichia coli [33]): 2 µg/mL | MIC (Escherichia coli [34]): 4 µg/mL | MIC (Escherichia coli [35]): 8 µg/mL | MIC (Escherichia coli [36]): 8 µg/mL
